Assays:
[1] = system: HRV strains; settings: read-out: EC50 against HRV strains; ref Patick et al., 2005; cited from earlier work
[2] = cited from earlier work
[3] = system: HRV1B; assay: Cell-based inhibition assay; settings: Human rhinovirus sp., WI-38, read-out: EC50 HRV1B
Summary of the method: (§1)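 WI-38 cells, confluent or semi-confluent, at 37 °C were infected at MOI 0.05 for 1 h. Inoculum was then replaced with medium containing test compound (up to 100 μM) or DMSO (<0.1%). Cells were incubated up to 168 h, until 80–90% CPE. Virus yield was titrated by TCID50 (Reed–Muench), and EC50 was derived by curve fitting.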

[4] = system: HRV51; assay: Cell-based inhibition assay; settings: Human rhinovirus sp., HRV51, WI-38, read-out: EC50 HRV51
Summary of the method: as §1

[5] = ref Dragovich et al., 1999; cited from earlier work
[6] = system: EV-D68; assay: Cell-based inhibition assay; settings: Enterovirus D, EVD68, WI-38, read-out: EC50 EV-D68
Summary of the method: as §1

SMILES	EC50 [1] [nM]	oral availability ([2]; ref Patick et al., 2005)	EC50 [3] [nM]	EC50 [4] [nM]	oral bioavailability ([2]; ref Dragovich et al., 1999)	aqueous solubility [5]	EC50 [6] [nM]
C#CC[C@@H](C(=O)N[C@H](/C=C/C(=O)OCC)C[C@@H]1CCNC1=O)n1cccc(NC(=O)c2cc(C)on2)c1=O [Compound 1 (Patick et al., 2005)]	< 100	orally available	–	–	–	–	–
CCOC(=O)/C=C/[C@H](C[C@@H]1CCNC1=O)NC(=O)[C@@H](CC(=O)[C@@H](NC(=O)c1cc(C)on1)C(C)C)Cc1ccc(F)cc1 [AG7088]	–	–	20 ± 10	50 ± 30	low oral bioavailability	poor aqueous solubility	10 ± 3
Cc1cc(CCCOc2c(C)cc(-c3noc(C(F)(F)F)n3)cc2C)on1 [Plecornaril, Pleconaril]	–	–	270 ± 180	70 ± 20	–	–	600 ± 140

— PMC4698184 (Antiviral Research, 2015)
